# Only some compounds are listed: those with a hit (about 3.7% of all), similar ones and a draw of the others.
# KCNQ1 inh – inhibitors of human KCNQ1 potassium channel; P51787; CHO-K1 KCNQ1, FluxOR thallium flux fluorescence; stronger effect = higher value; B-score at 10 µM; 310,000 compounds, 1.3% hits;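 active = compounds whose thallium flux B-score, printed positive for inhibition, exceeds three library SD while starting fluorescence stays within three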;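 note: channel opened by potassium depolarization with thallium stimulus after 20 min compound exposure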
# Kir21 block – blocks the mouse Kir2.1 inward-rectifier potassium channel; P35561; HEK293-Kir2.1, FluxOR thallium flux fluorescence; stronger effect = lower value; B-score at 10 µM; 310,000 compounds, 0.85% hits; AID 1672;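 active = fluorescence ratio B-score at or below minus 3 SD of library scores, with starting-brightness B-score within 2 SD, cut at about -4.2 in these data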;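 note: channel flux triggered by added potassium and thallium sulfate stimulus; B-score of peak minus minimum fluorescence over baseline after thallium stimulus; more negative B-score means stronger Kir2.1 block with less thallium influx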
# KCNK9 inh-1 – blocks the human KCNK9 two-pore domain potassium channel; B-score at 10 µM; AID 488922; Q9NPC2; 310,000 compounds, 1.2% hits; HEK293 KCNK9, FluxOR thallium flux fluorescence; stronger effect = lower value;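 active = ratio B-score over 3 SD below the library mean, with starting fluorescence within 5 SD of its mean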;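 note: negative B-score means less thallium flux so channel inhibition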
# Target sequence (Q9NPC2 whole entry, looked up, the tested form may be a part): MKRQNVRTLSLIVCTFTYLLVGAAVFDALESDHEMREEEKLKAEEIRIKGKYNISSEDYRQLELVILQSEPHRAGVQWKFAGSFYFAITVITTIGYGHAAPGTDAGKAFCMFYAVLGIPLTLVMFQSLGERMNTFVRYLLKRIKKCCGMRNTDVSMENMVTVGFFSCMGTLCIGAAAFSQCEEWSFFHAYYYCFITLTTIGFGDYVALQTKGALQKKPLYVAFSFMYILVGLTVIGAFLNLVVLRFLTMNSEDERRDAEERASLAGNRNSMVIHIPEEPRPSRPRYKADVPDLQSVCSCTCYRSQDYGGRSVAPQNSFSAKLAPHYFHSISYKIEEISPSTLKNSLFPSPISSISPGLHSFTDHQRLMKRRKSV
# KCNK3 inh – human KCNK3 channel inhibition, primary screen. O14649. CHO-KCNK3 thallium flux, FluxOR fluorescence; stronger effect = lower value. B-score at 10 µM. 340,000 compounds, 0.84% hits. AID 602410;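 active = B-score under library mean minus 4 SD, starting fluorescence ratio at most library mean plus 5 SD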;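 note: more negative B-score means stronger inhibition of thallium flux through KCNK3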
# KCNQ1 act – human KCNQ1 channel potentiation or activation; P51787; B-score at 10 µM; CHO-K1 KCNQ1, thallium flux FluxOR fluorescence; stronger effect = higher value; 310,000 compounds, 0.35% hits;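 active = fluorescence ratio B-score, a plate-corrected score, at least three library SD, with initial intensity B-score within 5 SD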
#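 Material: CHO-K1 cells stably expressing KCNQ1. Medium: assay buffer for compound exposure, DMSO matched across wells. Reagent: K+/Tl+ depolarizing stimulus. Compound dosing: single-concentration screen. Times: 37 °C overnight plating, 90-min dark dye load, 20-min compound pretreatment. Technique: FluxOR Tl+ flux fluorescence.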
# hERG protect – shields human hERG channel from block by proarrhythmic agents; Q12809; CHO-hERG, FluxOR thallium flux, dofetilide IC70 present; activation (rescue from dofetilide block), less the hit threshold, % at 10 µM; 310,000 compounds, 0.51% hits;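 active = activation above the mean of controls blocked by dofetilide plus 5 SD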;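 note: thallium influx through hERG after potassium depolarization seen as dye fluorescence rise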
# hERG ctr – counter-screen for Kir2.1 inhibitors: effect on human hERG | AID 2236 | inhibition, % at 10 µM | hERG-expressing cells, thallium flux | shares compounds with Kir21 block | 320 compounds, 20% hits;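 note: host cells are CHO cells stably expressing hERG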
# KCNK9 inh-2 – tests whether Kir2.1 inhibitors also affect human KCNK9; KCNK9-expressing cells, ion flux inhibition; inhibition, % at 10 µM; AID 2329; shares compounds with Kir21 block; 320 compounds, 5% hits
# Kir21 ephys inh – blocks mouse Kir2.1 current in automated electrophysiology | Kir2.1 cells, automated patch-clamp current inhibition | shares compounds with Kir21 block | inhibition, % at 25 µM | 320 compounds, 71% hits
# Numbers without * were called inactive; i = inactive; ? = inconclusive; . = no result given. Unless noted, the rule behind the calls is not given here.
SMILES,KCNQ1 inh,Kir21 block,KCNK9 inh-1,KCNK3 inh,KCNQ1 act,hERG protect,hERG ctr,KCNK9 inh-2,Kir21 ephys inh
CCN(CC)CCCN(C(=O)c1ccc(OC)cc1)c1nc(-c2ccc(OC)cc2)cs1,i,-6.07*,i,i,i,-13.8,i,i,i
CCn1c(Sc2ccc(N)cc2Cl)nc2ccccc21,i,-6.29*,i,i,i,-2.6,i,i,21.3%*
COc1ccc(CCN2CCCC(CN(C)Cc3cccc(OC)c3)C2)cc1 (centres undefined),i,-9.49*,i,i,i,-11.7,i,i,37.1%*
COC(=O)C(CCSC)NC(=O)C12CC3CC(CC(C3)C1)C2 (centres undefined),i,0.85,i,i,i,0.0,.,.,.
N/C(=N\OC(=O)c1ccccc1Br)c1ccc([N+](=O)[O-])cc1,i,-0.27,i,i,i,-3.8,.,.,.
CCN1CCN(C(=S)Nc2ccc3nc4n(c(=O)c3c2)CCCCC4)CC1,i,-0.04,i,i,i,-15.5,.,.,.
Cn1cccc1/C=N/n1c(-c2ccccc2)n[nH]c1=S,i,-1.8,i,i,i,-3.2,.,.,.
CCC(=O)OCc1c(C(F)(F)F)nn(C)c1Sc1ccc(F)cc1,i,-8.42*,i,i,i,-20.4,i,i,30.9%*
CSc1ccc(CNCC(O)c2ccccc2)cc1 (centres undefined),i,-6.18*,i,i,i,-5.5,i,i,54.1%*
Cc1ccc(CN2CCC(c3cc(-c4cccs4)n[nH]3)CC2)cc1,i,-13.3*,i,i,i,-14.1,72.0%*,i,37.4%*
Cn1c(-c2ccc(F)cc2)cnc1NCc1ccc(F)cc1,i,-10.2*,i,i,i,-12.0,i,i,59.9%*
C=CCn1c(=O)c(C(=O)Nc2ccc(C)cn2)c(O)c2ccccc21,i,0.45,i,i,i,-5.0,.,.,.
CCS(=O)(=O)C1=NN2C(=N)/C(=C\c3ccc(OS(=O)(=O)c4ccccc4)cc3)C(=O)N=C2S1,i,1.5,i,i,i,-20.4,.,.,.
CC(C)c1ccccc1OCCCCCN1CCOCC1,i,-3.08,i,i,i,-6.7,.,.,.
Cc1ccccc1N1CCN(Cc2cccc(C(=O)O)c2)CC1,i,-0.44,i,i,i,-5.7,.,.,.
CCOC(=O)CCS(=O)(=O)c1nc(-c2ccccc2)cc(C(F)(F)F)n1,i,-3.05,i,i,i,-15.3,.,.,.
CC(=O)OCCC(NS(=O)(=O)OCC(Cl)(Cl)Cl)c1ccccc1 (centres undefined),i,-2.06,i,i,i,-4.0,.,.,.
Cc1ccccc1COC(=O)CCC1=NS(=O)(=O)c2ccccc2N1,i,-0.76,i,i,i,-8.6,.,.,.
CCCCn1c(N)c(N(CCOC)C(=O)COc2ccc(OCC)cc2)c(=O)[nH]c1=O,i,1.55,i,i,i,-10.6,.,.,.
NC(=O)C1=C[C@H](c2ccc(Br)cc2)C[C@H](OCc2ccc(CO)cc2)O1,i,-7.06*,i,i,i,-5.4,i,i,22.7%*
Cc1ccc(NC(=O)c2ccc(Cn3cc(Cl)cn3)o2)c(C)c1,i,-10*,i,i,i,-9.7,i,i,50.6%*
CC1(C(=O)Nc2cccc(C(F)(F)F)c2)CO1 (centres undefined),i,0.74,i,.,i,-11.2,.,.,.
c1cc(CN2CCCCC2)cc(OCCCNc2nc3ccccc3s2)c1,i,-7.3*,i,i,i,-9.7,i,i,48.2%*
C=CCOc1ccc(/C=C/C(=O)OCC(=O)N2CCC(c3ccccc3)=N2)cc1,.,.,.,i,.,.,.,.,.
CN(C)CC#CCOC(c1ccccc1)c1ccccc1,i,-6.34*,i,i,i,0.3,i,i,44.6%*
SMILES,KCNQ1 inh,Kir21 block,KCNK9 inh-1,KCNK3 inh,KCNQ1 act,hERG protect,hERG ctr,KCNK9 inh-2,Kir21 ephys inh
COC(=O)c1cc2occc2n1Cc1ccc(Cl)cc1,i,-0.19,i,i,i,-15.1,.,.,.
COc1ccccc1N1CCN(C2CCCN(C(=O)CCc3cnn(C)c3)C2)CC1 (centres undefined),i,0.06,i,i,i,-4.1,.,.,.
Oc1ccc(Nc2nc(N3CCCC3)c3ccccc3n2)cc1,i,-7.51*,i,i,i,-13.0,64.0%*,i,i
COc1cc(CNCCSc2nnnn2C)cc(Br)c1OCc1ccccc1F,i,-0.09,i,i,i,-13.8,.,.,.
Clc1ccc(CNC2CCN(Cc3ccccc3)CC2)cc1,i,-12.5*,i,i,i,-4.1,58.0%*,i,55.1%*
CNCCCCOc1ccccc1Cc1ccccc1,i,-8.82*,i,.,i,-9.4,i,i,30.3%*
CCN(Cc1ccc(C#CCCO)cc1)CC1CCCN(CCc2cccc(F)c2)C1 (centres undefined),i,-6.7*,i,i,i,-4.0,55.0%*,i,13.7%*
O=[N+]([O-])c1ccccc1Nc1c2ccccc2nc2ccccc12,i,0.62,i,i,i,-21.8,.,.,.
COC(=O)C1=C(C)N=C2SCCC(=O)N2C1c1ccc(OC(=O)c2ccco2)cc1 (centres undefined),i,-7.24*,i,i,i,-4.8,i,i,i
O=C(Nc1c(-c2ccccc2)nc2ccccn12)c1cccc(F)c1,i,-1.27,i,i,i,-4.3,.,.,.
CCOCC(=O)Nc1ccc2c(c1)N(S(=O)(=O)c1cccs1)CCC2,i,-0.66,i,i,i,-12.6,.,.,.
Cc1cccc(C(=O)N2CCCC(N3CCN(c4ccccc4F)CC3)C2)n1 (centres undefined),i,-0.04,i,i,i,-9.8,.,.,.
COc1ccc(CN(C)CC(O)COc2ccc(-c3ccccc3)cc2)cc1OC (centres undefined),i,-0.48,i,i,i,-18.2,.,.,.
CCN(CC)S(=O)(=O)c1cccc(C(=O)N/N=C/c2ccc([N+](=O)[O-])o2)c1,i,0.35,i,i,i,-14.0,.,.,.

# Source: PubChem (Johns Hopkins Ion Channel Center)
